Measurements reported in ChEMBL document CHEMBL1135421, “2-(Anilinomethyl)imidazolines as alpha1 adrenergic receptor agonists: the discovery of alpha1a subtype selective 2'-alkylsulfonyl-substituted analogues” (J Med Chem, 2002).

Columns and labels:
[1] = target: T1, Alpha-2A adrenergic receptor (Homo sapiens, UniProt P08913); test: Affinity to human Alpha-2A adrenergic receptor determined by radioligand binding techniques from chinese hamster ovary (CHO) cells; assay type: cell-based
T1 sequence (P08913 whole entry): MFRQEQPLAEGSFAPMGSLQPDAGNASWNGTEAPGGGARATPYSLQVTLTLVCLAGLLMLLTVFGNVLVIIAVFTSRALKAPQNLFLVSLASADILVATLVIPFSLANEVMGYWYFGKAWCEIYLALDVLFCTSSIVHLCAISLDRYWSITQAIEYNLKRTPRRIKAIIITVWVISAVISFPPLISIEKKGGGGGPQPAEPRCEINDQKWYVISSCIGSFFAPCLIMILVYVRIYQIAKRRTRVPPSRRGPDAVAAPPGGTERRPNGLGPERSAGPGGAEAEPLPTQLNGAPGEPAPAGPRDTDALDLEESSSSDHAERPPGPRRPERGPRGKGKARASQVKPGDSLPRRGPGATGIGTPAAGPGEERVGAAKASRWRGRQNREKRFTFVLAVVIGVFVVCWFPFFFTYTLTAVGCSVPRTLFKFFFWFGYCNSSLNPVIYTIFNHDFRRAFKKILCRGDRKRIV

[2] = target: T2, Alpha-1B adrenergic receptor (Homo sapiens, UniProt P35368); test: Agonist potency at Alpha-1B adrenergic receptor expressed in rat-1 fibroblasts; assay type: functional
T2 sequence (P35368 whole entry): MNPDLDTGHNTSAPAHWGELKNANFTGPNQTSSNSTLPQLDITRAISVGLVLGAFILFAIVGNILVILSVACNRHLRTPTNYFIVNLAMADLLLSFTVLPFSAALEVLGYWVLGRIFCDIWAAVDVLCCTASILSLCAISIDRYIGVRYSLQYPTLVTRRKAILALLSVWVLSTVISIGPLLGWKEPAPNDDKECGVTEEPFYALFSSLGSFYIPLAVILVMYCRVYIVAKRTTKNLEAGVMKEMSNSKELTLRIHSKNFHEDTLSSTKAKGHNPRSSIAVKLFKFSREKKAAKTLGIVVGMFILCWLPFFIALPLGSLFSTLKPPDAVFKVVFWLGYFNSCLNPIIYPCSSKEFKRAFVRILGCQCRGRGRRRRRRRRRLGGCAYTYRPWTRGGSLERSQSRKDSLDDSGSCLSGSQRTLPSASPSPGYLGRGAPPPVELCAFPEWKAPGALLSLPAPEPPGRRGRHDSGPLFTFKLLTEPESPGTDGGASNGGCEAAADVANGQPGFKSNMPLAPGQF

[3] = target: T3, Alpha-2C adrenergic receptor (Homo sapiens, UniProt P18825); test: Agonist potency at Alpha-2C adrenergic receptor assayed in CHO cells expressing human Alpha-2C adrenergic receptor; assay type: functional, cell-based
T3 sequence (P18825 whole entry): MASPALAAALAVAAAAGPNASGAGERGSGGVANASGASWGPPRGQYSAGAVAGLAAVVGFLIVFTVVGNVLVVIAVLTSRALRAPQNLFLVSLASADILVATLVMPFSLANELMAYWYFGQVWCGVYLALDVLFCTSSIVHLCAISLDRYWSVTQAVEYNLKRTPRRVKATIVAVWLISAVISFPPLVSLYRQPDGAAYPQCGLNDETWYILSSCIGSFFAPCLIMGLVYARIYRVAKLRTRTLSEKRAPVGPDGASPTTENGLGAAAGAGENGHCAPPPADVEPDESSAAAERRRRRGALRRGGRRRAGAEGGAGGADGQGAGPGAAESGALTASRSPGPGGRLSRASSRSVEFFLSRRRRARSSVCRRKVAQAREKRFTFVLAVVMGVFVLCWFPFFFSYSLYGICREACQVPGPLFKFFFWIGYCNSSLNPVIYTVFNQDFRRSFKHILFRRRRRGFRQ

[4] = target: T4, Alpha-1A adrenergic receptor (Homo sapiens) (UniProt P35348); test: Efficacy as % of the maximal effect observed for nonselective agonist phenylephrine in rat-1 fibroblasts expressing human Alpha-1 adrenergic receptor; assay type: functional
T4 sequence (whole entry): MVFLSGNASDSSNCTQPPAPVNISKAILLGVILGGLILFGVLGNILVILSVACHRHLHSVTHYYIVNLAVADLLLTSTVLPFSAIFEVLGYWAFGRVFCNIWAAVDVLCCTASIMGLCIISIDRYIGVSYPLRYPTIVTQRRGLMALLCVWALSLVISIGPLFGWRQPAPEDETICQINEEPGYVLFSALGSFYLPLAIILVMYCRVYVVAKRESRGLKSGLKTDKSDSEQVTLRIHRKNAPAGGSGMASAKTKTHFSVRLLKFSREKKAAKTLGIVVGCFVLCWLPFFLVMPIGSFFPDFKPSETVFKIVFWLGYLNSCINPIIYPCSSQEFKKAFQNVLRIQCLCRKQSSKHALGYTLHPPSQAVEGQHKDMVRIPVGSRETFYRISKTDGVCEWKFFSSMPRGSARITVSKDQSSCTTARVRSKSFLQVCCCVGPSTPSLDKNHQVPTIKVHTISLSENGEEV
How it was run: (§1)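 Rat-1 fibroblasts expressing human α1a/α1b/α1d, grown in DMEM with 10% heat-inactivated FBS and 0.6 mg/mL G418, plated 6000 cells/well and cultured 48 h at 37 °C. Loaded 2 h at 37 °C with Calcium Green (4 μM), 0.2% pluronic acid and 2.5 mM probenecid in HEPES buffer pH 7.4. FLIPR read at room temperature: 10 s baseline, then 50 s after compound. 11-point curves as % of 40 μM phenylephrine response, top concentration typically 5 μM.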

[5] = target: T5, Alpha-2A adrenergic receptor (Homo sapiens) (UniProt P08913); test: Efficacy as percentage of the maximal effect observed for nonselective agonist UK-14304 in CHO cells expressing human Alpha-2A adrenergic receptor; assay type: functional, cell-based
T5 sequence (whole entry): T1 sequence (P08913 whole entry)

[6] = target: T6, Alpha-1D adrenergic receptor (Homo sapiens, UniProt P25100); test: Agonist potency at Alpha-1D adrenergic receptor assayed in rat-1 fibroblasts expressing human Alpha-1D adrenergic receptor; assay type: functional; how it was run: as §1
T6 sequence (P25100 whole entry): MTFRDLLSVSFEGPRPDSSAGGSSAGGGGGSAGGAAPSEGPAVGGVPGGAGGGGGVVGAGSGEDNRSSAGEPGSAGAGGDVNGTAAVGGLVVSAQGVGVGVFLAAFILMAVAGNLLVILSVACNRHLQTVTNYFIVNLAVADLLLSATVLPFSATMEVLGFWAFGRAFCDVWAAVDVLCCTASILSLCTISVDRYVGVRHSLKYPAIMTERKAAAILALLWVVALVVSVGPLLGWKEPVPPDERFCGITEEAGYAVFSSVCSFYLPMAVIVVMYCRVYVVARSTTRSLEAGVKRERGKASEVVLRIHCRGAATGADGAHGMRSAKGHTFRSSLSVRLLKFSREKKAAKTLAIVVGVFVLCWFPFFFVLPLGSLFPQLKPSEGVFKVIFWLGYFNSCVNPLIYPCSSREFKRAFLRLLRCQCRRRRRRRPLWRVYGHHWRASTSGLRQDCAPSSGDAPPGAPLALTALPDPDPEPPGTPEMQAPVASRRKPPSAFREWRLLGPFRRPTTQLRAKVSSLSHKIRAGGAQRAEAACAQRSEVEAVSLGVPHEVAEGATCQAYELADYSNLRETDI

[7] = target: T7, Alpha-1A adrenergic receptor (Homo sapiens, UniProt P35348); test: Agonist potency at Alpha-1 adrenergic receptor assayed in rat-1 fibroblasts expressing human Alpha-1 adrenergic receptor; assay type: functional; how it was run: as §1
T7 sequence (P35348 whole entry): T4 sequence (whole entry)

| SMILES | Ki [1] | EC50 [2] | EC50 [3] | Max [4] | Max [5] | EC50 [6] | EC50 [7] |
| --- | --- | --- | --- | --- | --- | --- | --- |
| CS(=O)(=O)c1ccccc1NCC1=NCCN1 | 5620 nM | > 100000 nM | 3160 nM | 103% | 11% |  |  |
| CS(=O)(=O)c1cc(Cl)ccc1NCC1=NCCN1 | 5010 nM |  | > 10000 nM | 41% | 38% | > 100000 nM | 513 nM |
| Cc1ccc(S(C)(=O)=O)c(NCC2=NCCN2)c1 | 3890 nM | 141 nM | 1120 nM | 98% | 24% | > 2000 nM | 1.95 nM |
| CSc1ccccc1NCC1=NCCN1 | 47.9 nM |  |  |  | 76% |  |  |
| CS(=O)(=O)c1c(F)cccc1NCC1=NCCN1 | > 7940 nM | > 100000 nM |  |  | 64% | > 100000 nM | 24 nM |
| CCS(=O)(=O)c1ccccc1NCC1=NCCN1 | 1320 nM | > 100000 nM |  | 115% | 10% | > 100000 nM | 240 nM |
| C[S+]([O-])c1ccccc1NCC1=NCCN1 (stereo not given) | 977 nM | > 100000 nM |  | 91% | 21% |  |  |
| CS(=O)(=O)c1cc(F)ccc1NCC1=NCCN1 | 398 nM | > 100000 nM |  | 61% | 19% |  |  |
| CSc1ccc(F)cc1NCC1=NCCN1 | 18.2 nM | 1.86 nM | 5.62 nM | 90% | 96% | 21.9 nM | 2.29 nM |
| CCCS(=O)(=O)c1ccccc1NCC1=NCCN1 |  |  |  | 115% | 23% |  |  |
| CSc1ccc(Cl)cc1NCC1=NCCN1 | 41.7 nM | 0.501 nM | 2.82 nM | 82% | 93% | 2.69 nM | 0.437 nM |
| CSc1c(F)cccc1NCC1=NCCN1 | 166 nM | 85.1 nM |  | 91% | 102% | 33.9 nM | 7.76 nM |
| CSc1ccc(C)cc1NCC1=NCCN1 | 63.1 nM | 0.417 nM | 8.91 nM | 101% | 87% | 0.912 nM | 0.11 nM |
| CS(=O)(=O)c1cccc(F)c1NCC1=NCCN1 | 871 nM | > 100000 nM | 447 nM | 106% | 38% | > 100000 nM | 41.7 nM |
| CS(=O)(=O)c1ccc(F)cc1NCC1=NCCN1 | 4470 nM | > 100000 nM | 2000 nM | 96% | 18% | > 100000 nM | 16.6 nM |
| CS(=O)(=O)c1ccc(Cl)cc1NCC1=NCCN1 | > 7940 nM | 61.7 nM | 794 nM | 91% | 42% | > 100000 nM | 2.82 nM |
| CC(C)Sc1ccccc1NCC1=NCCN1 | 81.3 nM | 61.7 nM |  | 115% | 64% | > 5010 nM | 5.01 nM |
| CSc1cc(F)ccc1NCC1=NCCN1 | 58.9 nM | 6.03 nM | 100 nM | 93% | 47% | 9.12 nM | 7.76 nM |
| CS(=O)(=O)c1ccc(C(F)(F)F)cc1NCC1=NCCN1 | > 7940 nM | > 100000 nM | > 10000 nM | 95% | 33% | > 100000 nM | 1100 nM |
| CC(C)S(=O)(=O)c1ccccc1NCC1=NCCN1 | 2950 nM | > 10000 nM |  | 70% |  | > 5010 nM | 1950 nM |
| COc1ccc(SC)c(NCC2=NCCN2)c1 | 219 nM | 3.63 nM |  | 101% | 52% | 5.01 nM | 1.58 nM |
